Key:
TK-10 = assay: Growth inhibition of human TK10 cells at 10 uM incubated for 48 hrs by sulforhodamine B assay relative to control; format: functional; details: TK-10, 48 h, read-out: GI
Method in brief: (§1)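 NCI-60 single-dose screen at 10 µM run by the NCI Developmental Therapeutics Program; growth percent read from the one-dose mean graph, with percent inhibition approximated from those growth-percent values.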

HOP-62 = assay: Growth inhibition of human HOP62 cells assessed as cell growth at 10 uM incubated for 48 hrs by sulforhodamine B assay relative to control; format: functional; details: HOP-62, 48 h, read-out: Activity
Method in brief: (§2)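 NCI-60 one-dose screen run by the NCI Developmental Therapeutics Program at a single 10 µM concentration; growth percent read from the one-dose mean graph.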

MDA-MB-435 = assay: Growth inhibition of human MDA-MB-435 cells assessed as cell growth at 10 uM incubated for 48 hrs by sulforhodamine B assay relative to control; format: functional; details: MDA-MB-435, 48 h, read-out: Activity; method in brief: as §2
MDA-MB-468 = assay: Growth inhibition of human MDA-MB-468 cells at 10 uM incubated for 48 hrs by sulforhodamine B assay relative to control; format: functional; details: MDA-MB-468, 48 h, read-out: GI; method in brief: as §2
NCI-H460 = assay: Growth inhibition of human NCI-H460 cells assessed as cell growth at 10 uM incubated for 48 hrs by sulforhodamine B assay relative to control; format: functional; details: NCI-H460, 48 h, read-out: Activity; method in brief: as §2
OVCAR-5 = assay: Growth inhibition of human OVCAR5 cells assessed as cell growth at 10 uM incubated for 48 hrs by sulforhodamine B assay relative to control; format: functional; details: OVCAR-5, 48 h, read-out: Activity; method in brief: as §2
SNB-75 = assay: Growth inhibition of human SNB75 cells assessed as cell growth at 10 uM incubated for 48 hrs by sulforhodamine B assay relative to control; format: functional; details: SNB-75, 48 h, read-out: Activity; method in brief: as §1
ACHN = assay: Growth inhibition of human ACHN cells at 10 uM incubated for 48 hrs by sulforhodamine B assay relative to control; format: functional; details: read-out: GI; method in brief: as §2
OVCAR-3 = assay: Growth inhibition of human OVCAR3 cells assessed as cell growth at 10 uM incubated for 48 hrs by sulforhodamine B assay relative to control; format: functional; details: OVCAR-3, 48 h, read-out: Activity; method in brief: as §2
NCI/ADR-RES = assay: Growth inhibition of human NCI/ADR-RES cells assessed as cell growth at 10 uM incubated for 48 hrs by sulforhodamine B assay relative to control; format: functional; details: read-out: Activity; method in brief: as §2
OVCAR-8 = assay: Growth inhibition of human OVCAR8 cells assessed as cell growth at 10 uM incubated for 48 hrs by sulforhodamine B assay relative to control; format: functional; details: OVCAR-8, 48 h, read-out: Activity; method in brief: as §2
DU-145 = assay: Growth inhibition of human DU145 cells assessed as cell growth at 10 uM incubated for 48 hrs by sulforhodamine B assay relative to control; format: functional; details: DU-145, 48 h, read-out: Activity; method in brief: as §2
SF-295 = assay: Growth inhibition of human SF295 cells assessed as cell growth at 10 uM incubated for 48 hrs by sulforhodamine B assay relative to control; format: functional; details: SF-295, 48 h, read-out: Activity; method in brief: as §2
BT-549 = assay: Growth inhibition of human BT549 cells assessed as cell growth at 10 uM incubated for 48 hrs by sulforhodamine B assay relative to control; format: functional; details: BT-549, 48 h, read-out: Activity; method in brief: as §2
MDA-MB-361 = assay: Cytotoxicity against human MDA-MB-361 cells over expressing HER2 assessed as reduction in cell viability after 72 hrs by sulforhodamine B assay; format: functional, cell-based; details: MDA-MB-361, 72 h
Method in brief: (§3)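 Cells seeded and grown 24 h, then exposed to 0.1% DMSO vehicle or 0.3125-20 μM compound for 72 h. Fixed with ice-cold 50% TCA (1 h, 4 °C), stained with 0.4% SRB 30 min at room temperature, dye solubilized in 10 mM tris base pH 10.5, OD read at 560 nm. Survival fraction = OD treated/OD vehicle; IC50 from triplicates of at least two independent experiments, mean ± SD.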

SNB-19 = assay: Growth inhibition of human SNB19 cells assessed as cell growth at 10 uM incubated for 48 hrs by sulforhodamine B assay relative to control; format: functional; details: SNB-19, 48 h, read-out: Activity; method in brief: as §2
A-431 = assay: Cytotoxicity against human A431 cells over expressing EGFR assessed as reduction in cell viability after 72 hrs by sulforhodamine B assay; format: functional, cell-based; details: A-431, 72 h; method in brief: as §3
SF-268 = assay: Growth inhibition of human SF268 cells assessed as cell growth at 10 uM incubated for 48 hrs by sulforhodamine B assay relative to control; format: functional; details: SF-268, 48 h, read-out: Activity; method in brief: as §2
786-0 = assay: Growth inhibition of human 786-0 cells assessed as cell growth at 10 uM incubated for 48 hrs by sulforhodamine B assay relative to control; format: functional; details: 786-0, 48 h, read-out: Activity; method in brief: as §2
UACC-62 = assay: Growth inhibition of human UACC62 cells assessed as cell growth at 10 uM incubated for 48 hrs by sulforhodamine B assay relative to control; format: functional; details: UACC-62, 48 h, read-out: Activity; method in brief: as §1
CCRF-CEM = assay: Growth inhibition of human CCRF-CEM cells assessed as cell growth at 10 uM incubated for 48 hrs by sulforhodamine B assay relative to control; format: functional; details: read-out: Activity; method in brief: as §2
UACC-257 = assay: Growth inhibition of human UACC257 cells assessed as cell growth at 10 uM incubated for 48 hrs by sulforhodamine B assay relative to control; format: functional; details: UACC-257, 48 h, read-out: Activity; method in brief: as §1
IGROV-1 = assay: Growth inhibition of human IGROV1 cells at 10 uM incubated for 48 hrs by sulforhodamine B assay relative to control; format: functional; details: IGROV-1, 48 h, read-out: GI; method in brief: as §2
SK-MEL-28 = assay: Growth inhibition of human SK-MEL-28 cells assessed as cell growth at 10 uM incubated for 48 hrs by sulforhodamine B assay relative to control; format: functional; details: SK-MEL-28, 48 h, read-out: Activity; method in brief: as §2
PC-3 = assay: Growth inhibition of human PC3 cells assessed as cell growth at 10 uM incubated for 48 hrs by sulforhodamine B assay relative to control; format: functional; details: PC-3, 48 h, read-out: Activity; method in brief: as §2
SW-620 = assay: Growth inhibition of human SW620 cells assessed as cell growth at 10 uM incubated for 48 hrs by sulforhodamine B assay relative to control; format: functional; details: SW-620, 48 h, read-out: Activity; method in brief: as §1

Compound: Nc1ccc(-c2cc3c(Nc4ccc(OCc5cccc(F)c5)c(Cl)c4)ncnc3s2)cc1
- inhibition of growth at 10 µM (TK-10): 70%
- growth at 10 µM (HOP-62): 62.3%
- growth at 10 µM (MDA-MB-435): 43.8%
- inhibition of growth at 10 µM (MDA-MB-468): 85%
- growth at 10 µM (NCI-H460): 36.5%
- growth at 10 µM (OVCAR-5): 77.9%
- growth at 10 µM (SNB-75): 87.2%
- inhibition of growth at 10 µM (ACHN): 70%
- growth at 10 µM (OVCAR-3): 46.6%
- growth at 10 µM (NCI/ADR-RES): 50.4%
- growth at 10 µM (OVCAR-8): 63.1%
- growth at 10 µM (DU-145): 36.9%
- growth at 10 µM (SF-295): 47.8%
- growth at 10 µM (BT-549): 61.2%
- IC50 (MDA-MB-361): 5.7 µM
- growth at 10 µM (SNB-19): 77.3%
- IC50 (A-431): 9.76 µM
- growth at 10 µM (SF-268): 52.1%
- growth at 10 µM (786-0): 37.2%
- growth at 10 µM (UACC-62): 55.7%
- growth at 10 µM (CCRF-CEM): 23.9%
- growth at 10 µM (UACC-257): 18.3%
- inhibition of growth at 10 µM (IGROV-1): 60%
- growth at 10 µM (SK-MEL-28): 39.2%
- growth at 10 µM (PC-3): 29.6%
- growth at 10 µM (SW-620): 74.1%

Compound: O=[N+]([O-])c1ccc(-c2cc3c(Nc4ccc(OCc5cccc(F)c5)c(Cl)c4)ncnc3s2)cc1
- inhibition of growth at 10 µM (TK-10): 30%
- growth at 10 µM (HOP-62): 94.7%
- growth at 10 µM (MDA-MB-435): 91.9%
- inhibition of growth at 10 µM (MDA-MB-468): 40%
- growth at 10 µM (NCI-H460): 42.2%
- growth at 10 µM (OVCAR-5): 101%
- growth at 10 µM (SNB-75): 98.5%
- inhibition of growth at 10 µM (ACHN): 23%
- growth at 10 µM (OVCAR-3): 34.5%
- growth at 10 µM (NCI/ADR-RES): 80.5%
- growth at 10 µM (OVCAR-8): 70.3%
- growth at 10 µM (DU-145): 82.1%
- growth at 10 µM (SF-295): 69.7%
- growth at 10 µM (BT-549): 103%
- IC50 (MDA-MB-361): 7.5 µM
- growth at 10 µM (SNB-19): 68%
- IC50 (A-431): 11 µM
- growth at 10 µM (SF-268): 80.1%
- growth at 10 µM (786-0): 95.4%
- growth at 10 µM (UACC-62): 79.1%
- growth at 10 µM (CCRF-CEM): 68.6%
- growth at 10 µM (UACC-257): 93.5%
- inhibition of growth at 10 µM (IGROV-1): 12%
- growth at 10 µM (SK-MEL-28): 110%
- growth at 10 µM (PC-3): 54.1%
- growth at 10 µM (SW-620): 93.5%

— ChEMBL document CHEMBL4270530, “Surmounting the resistance against EGFR inhibitors through the development of thieno[2,3-d]pyrimidine-based dual EGFR/HER2 inhibitors” (Eur J Med Chem, 2018)
